Results reported in ChEMBL document CHEMBL1154106, “Inhibitory effects of 5-benzylidene barbiturate derivatives on mushroom tyrosinase and their antibacterial activities” (Eur J Med Chem, 2009).
Converted amounts (≈) assume the structure as drawn. The source made the active and inactive calls. The rule behind the calls is not given here.

How the values were obtained:
[1] = target: T1, Tyrosinase (Agaricus bisporus) (UniProt O42713); assay: Inhibition of mushroom tyrosinase at 200 uM
T1 sequence (whole entry): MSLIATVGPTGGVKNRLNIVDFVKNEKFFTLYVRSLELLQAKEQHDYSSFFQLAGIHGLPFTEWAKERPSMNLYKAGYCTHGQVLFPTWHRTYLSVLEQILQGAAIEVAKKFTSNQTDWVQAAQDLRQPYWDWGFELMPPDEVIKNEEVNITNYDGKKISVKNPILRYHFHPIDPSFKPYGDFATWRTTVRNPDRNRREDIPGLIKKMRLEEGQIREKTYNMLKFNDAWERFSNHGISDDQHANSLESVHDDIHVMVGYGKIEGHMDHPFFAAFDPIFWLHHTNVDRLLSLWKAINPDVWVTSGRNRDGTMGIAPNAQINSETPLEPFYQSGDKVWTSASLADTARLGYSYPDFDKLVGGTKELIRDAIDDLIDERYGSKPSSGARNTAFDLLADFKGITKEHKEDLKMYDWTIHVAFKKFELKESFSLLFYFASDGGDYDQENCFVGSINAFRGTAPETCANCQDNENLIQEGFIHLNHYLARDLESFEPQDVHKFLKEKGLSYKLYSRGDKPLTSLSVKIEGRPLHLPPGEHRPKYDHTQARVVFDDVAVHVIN
Summary of the method: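 Single-concentration check in the mushroom tyrosinase diphenolase assay. Conditions: 0.5 mM L-DOPA, 50 mM phosphate buffer pH 6.8, enzyme 0.5 mg/mL, 25 °C, 2.0% DMSO final with DMSO controls. Activity read as dopachrome absorbance at 475 nm over 1 min.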

Tyrosinase = target: T2, Tyrosinase (Agaricus bisporus, UniProt O42713); assay: Inhibition of mushroom tyrosinase
T2 sequence (O42713 whole entry): T1 sequence (whole entry)
Summary of the method: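 Mushroom tyrosinase diphenolase assay: 1 mL reaction with 0.5 mM L-DOPA in 50 mM sodium phosphate buffer, pH 6.8, enzyme final 0.5 mg/mL, 25 °C. Compounds dissolved in DMSO (2.0% final); DMSO-only controls run. Dopachrome formation followed at 475 nm for 1 min. IC50 interpolated from dose–response curves; means of three experiments.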

Bacillus cereus = assay: Antibacterial activity against Bacillus cereus at 1 mg/ml after 24 hrs by agar dilution method; format: functional, organism-based
Escherichia coli = assay: Antibacterial activity against Escherichia coli at 1 mg/ml after 24 hrs by agar dilution method; format: functional, organism-based
Pseudomonas aeruginosa = assay: Antibacterial activity against Pseudomonas aeruginosa at 1 mg/ml after 24 hrs by agar dilution method; format: functional, organism-based
Summary of the method: (§1)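 Agar well diffusion: overnight (16–18 h, 37 °C) cultures set to 0.5 McFarland and mixed into Mueller–Hinton agar. Compound stock 1 mg/mL in DMSO loaded into 6 mm wells, with DMSO as control and levofloxacin as reference. Plates incubated 37 °C for 24 h. Read-out is the diameter of the growth-inhibition zone around each well.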

Staphylococcus aureus = assay: Antibacterial activity against Staphylococcus aureus after 24 hrs by agar dilution method; format: functional
Summary of the method: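 MIC by agar dilution on Mueller–Hinton agar containing twofold serial dilutions from a 1 mg/mL DMSO stock. Final levels 50, 25, 12.5, 6.25, 3.1, 1.5, 0.8, 0.4 and 0.2. Inoculum was 16–18 h cultures at 0.5 McFarland; plates incubated 37 °C for 24 h. MIC is the lowest concentration preventing visible growth; levofloxacin was the reference.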

[2] = system: Staphylococcus epidermidis; assay: Antibacterial activity against Staphylococcus epidermidis at 1 mg/ml after 24 hrs by agar dilution method; format: functional, organism-based; summary of the method: as §1
Staphylococcus = assay: Antibacterial activity against Staphylococcus albus at 1 mg/ml after 24 hrs by agar dilution method; format: functional, organism-based

SMILES	inhibition [1]	IC50 (Tyrosinase)	Activity (Bacillus cereus)	Activity (Escherichia coli)	Activity (Pseudomonas aeruginosa)	MIC (Staphylococcus aureus)	Activity [2]	Activity (Staphylococcus)
COc1ccc(/C=C/C(=O)O)cc1	46.6%							
O=C1CC(=O)NC(=O)N1 [BARBITURIC ACID]	5.95%	> 200 µM						
COCCOCCOc1ccc(CC2C(=O)NC(=S)NC2=O)cc1	97.5%	132 µM	inactive	inactive	inactive	> 12.5 µg/mL	inactive	inactive
COCCCCOc1ccc(CC2C(=O)NC(=S)NC2=O)cc1	9.85%	> 200 µM	inactive	inactive	inactive	> 12.5 µg/mL	inactive	inactive
COCCCCOc1ccc(C=C2C(=O)NC(=S)NC2=O)cc1	100%	77.8 µM	inactive	inactive	inactive	> 25 µg/mL	inactive	inactive
O=C1NC(=S)NC(=O)C1=Cc1ccc(OCCO)cc1	16.5%	> 200 µM	inactive	inactive	inactive	> 25 µg/mL	inactive	inactive
COCCCCOc1ccc(C=C2C(=O)NC(=O)NC2=O)cc1	12.2%	> 200 µM	inactive	inactive	inactive	> 25 µg/mL	inactive	inactive
CCCCOCCOc1ccc(C=C2C(=O)NC(=S)NC2=O)cc1	85.9%	107 µM	inactive	inactive	inactive	3.1 µg/mL (≈ 8.9 µM)	inactive	inactive
COCCOc1ccc(C=C2C(=O)NC(=O)NC2=O)cc1	100%	75.4 µM	inactive	inactive	inactive	> 25 µg/mL	inactive	inactive
COCCOCCOc1ccc(C=C2C(=O)NC(=O)NC2=O)cc1	88.7%	137 µM	inactive	inactive	inactive	> 25 µg/mL	inactive	inactive
COCCOc1ccc(C=C2C(=O)NC(=S)NC2=O)cc1	100%	28.4 µM	inactive	inactive	inactive	> 12.5 µg/mL	inactive	inactive
O=C1NC(=S)NC(=O)C1Cc1ccc(O)cc1	100%	70 µM	inactive	inactive	inactive	> 25 µg/mL	inactive	inactive
O=C1CC(=O)NC(=S)N1 [THIOBARBITURIC]	8.21%	> 200 µM						
COCCOCCOc1ccc(C=C2C(=O)NC(=S)NC2=O)cc1	100%	34.2 µM	inactive	inactive	inactive	> 12.5 µg/mL	inactive	inactive
CCCCOCCOc1ccc(C=C2C(=O)NC(=O)NC2=O)cc1	100%	45.4 µM	inactive	inactive	inactive	> 25 µg/mL	inactive	inactive
C[C@H]1COc2c(N3CCN(C)CC3)c(F)cc3c(=O)c(C(=O)O)cn1c23.C[C@H]1COc2c(N3CCN(C)CC3)c(F)cc3c(=O)c(C(=O)O)cn1c23.O [LEVOFLOXACIN]						0.4 µg/mL		
COCCOCCOc1ccc(CC2C(=O)NC(=O)NC2=O)cc1	14.3%	> 200 µM	inactive	inactive	inactive	> 12.5 µg/mL	inactive	inactive
O=C1NC(=S)NC(=O)C1Cc1ccc(OCCO)cc1	95.9%	156 µM	inactive	inactive	inactive	> 25 µg/mL	inactive	inactive
COCCOc1ccc(CC2C(=O)NC(=O)NC2=O)cc1	23.1%	> 200 µM	inactive	inactive	inactive	> 12.5 µg/mL	inactive	inactive
COCCCCOc1ccc(CC2C(=O)NC(=O)NC2=O)cc1	1.15%	> 200 µM	inactive	inactive	inactive	> 12.5 µg/mL	inactive	inactive
O=C1NC(=O)C(=Cc2ccc(O)cc2)C(=O)N1	100%	14 µM	inactive	inactive	inactive	> 25 µg/mL	inactive	inactive
CCCCOCCOc1ccc(CC2C(=O)NC(=S)NC2=O)cc1	78.7%	179 µM	inactive	inactive	inactive	6.25 µg/mL (≈ 17.8 µM)	inactive	inactive
O=C1NC(=O)C(=Cc2ccc(OCCO)cc2)C(=O)N1	22.4%	> 200 µM	inactive	inactive	inactive	> 25 µg/mL	inactive	inactive
CCCCOCCOc1ccc(CC2C(=O)NC(=O)NC2=O)cc1	inactive	> 200 µM	inactive	inactive	inactive	> 12.5 µg/mL	inactive	inactive
O=C1NC(=O)C(Cc2ccc(OCCO)cc2)C(=O)N1	5.27%	> 200 µM	inactive	inactive	inactive	> 12.5 µg/mL	inactive	inactive
COCCOc1ccc(CC2C(=O)NC(=S)NC2=O)cc1	100%	113 µM	inactive	inactive	inactive	> 12.5 µg/mL	inactive	inactive
O=C1NC(=O)C(Cc2ccc(O)cc2)C(=O)N1	47.5%	> 200 µM	inactive	inactive	inactive	> 12.5 µg/mL	inactive	inactive
O=C1NC(=S)NC(=O)C1=Cc1ccc(O)cc1	100%	14.5 µM	inactive	inactive	inactive	3.1 µg/mL (≈ 12.5 µM)	inactive	inactive
O=Cc1ccc(O)cc1 [4-HYDROXYBENZALDEHYDE]	16.4%	1220 µM						
